Source: PubChem BioAssay
This is a sample that favours compounds with a hit; in the whole collection about 4.1% have one here.
Cl transport mod – modulators of human KCC2 chloride dependent transport; KCC2 cells, thallium flux FluoZin-2 fluorescence; B-score of Tl+ flux slope (higher = more flux/activation; lower = inhibition) at 10 µM; actives 2.2% (n = 190,000); AID 1456;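 active = thallium flux slope and its plate-corrected score both differing from the plate sample mean at a set confidence after two filtering rounds, in either direction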;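 note: slope of fluorescence scaled to starting intensity during 10 to 20 s after thallium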
hERG rescue – shields human hERG channel from block by proarrhythmic agents | Q12809 | AID 1511 | activation (rescue from dofetilide block), less the hit threshold, % at 10 µM | actives 0.51% (n = 310,000) | CHO-hERG, FluxOR thallium flux, dofetilide IC70 present;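 active = activation above the mean of controls blocked by dofetilide plus 5 SD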;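 note: thallium influx through hERG after potassium depolarization seen as dye fluorescence rise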
KCNQ1 block – inhibitors of human KCNQ1 potassium channel. CHO-K1 KCNQ1, FluxOR thallium flux fluorescence; stronger effect = higher value. actives 1.3% (n = 310,000). P51787. B-score at 10 µM;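 active = compounds whose thallium flux B-score, printed positive for inhibition, exceeds three library SD while starting fluorescence stays within three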;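 note: channel opened by potassium depolarization with thallium stimulus after 20 min compound exposure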
KCNK3 inh – human KCNK3 channel inhibition, primary screen; CHO-KCNK3 thallium flux, FluxOR fluorescence; stronger effect = lower value; B-score at 10 µM; actives 0.84% (n = 340,000);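 active = B-score under library mean minus 4 SD, starting fluorescence ratio at most library mean plus 5 SD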;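 note: more negative B-score means stronger inhibition of thallium flux through KCNK3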
KCNQ1 pot – human KCNQ1 channel potentiation or activation; P51787; CHO-K1 KCNQ1, thallium flux FluxOR fluorescence; stronger effect = higher value; B-score at 10 µM; actives 0.35% (n = 310,000);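 active = fluorescence ratio B-score, a plate-corrected score, at least three library SD, with initial intensity B-score within 5 SD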
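System: Stable KCNQ1 CHO-K1 line | Incubation: 90 min dye loading and 20 min compound exposure, both at room temperature | Measure: Ratio B score | Medium: Assay buffer for compound exposure, DMSO matched across wells | Compound dosing: Single-concentration screen | Probe or stimulus: K+/Tl+ depolarizing stimulus | Measured by: Kinetic FluxOR fluorescence, 10 s baseline plus 110 s post-stimulus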
KCNK9 block – human KCNK9 channel inhibition. B-score at 10 µM. Q9NPC2. actives 1.2% (n = 310,000). HEK293 KCNK9, FluxOR thallium flux fluorescence; stronger effect = lower value;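 active = ratio B-score over 3 SD below the library mean, with starting fluorescence within 5 SD of its mean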;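 note: negative B-score means less thallium flux so channel inhibition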
KCNK9 inh conf – confirmation of human KCNK9 potassium channel inhibitors; shares compounds with KCNK9 block; actives 43% (n = 4,900); inhibition, % at 10 µM; HEK293 KCNK9 cells, FluxOR thallium flux fluorescence;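 active = thallium signal inhibited by more than 5 SD of the compound-free buffer control wells, on both duplicate plates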
Kir2-1 spec – tests whether KCNK9 modulators also affect mouse Kir2.1. inhibition, % at 10 µM. Kir2.1 cells, FluxOR thallium flux fluorescence. shares compounds with KCNK9 block. actives 4% (n = 4,900). AID 492993;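 active = thallium signal drop more than 5 SD beyond the mean of the no-compound control wells, seen in both duplicate plates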;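 note: signal is fluorescence rise after thallium addition divided by baseline fluorescence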
KCNK9 uninduced – second check of KCNK9 modulator effects in non-induced HEK293 cells | AID 492997 | shares compounds with KCNK9 block | inhibition, % at 10 µM | actives 40% (n = 4,900) | FluxOR thallium flux;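 active = thallium signal drop beyond 5 SD of the untreated control mean, on both duplicate plates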
A number is an active result; 0 = inactive; - = no result given.

SMILES	Cl transport mod	hERG rescue	KCNQ1 block	KCNK3 inh	KCNQ1 pot	KCNK9 block	KCNK9 inh conf	Kir2-1 spec	KCNK9 uninduced
COC(=O)Cn1c(=O)n(CCc2ccccc2)c(=O)c2c3c(sc21)CCCC3	0	0	0	0	0	0	0	0	0
CCCn1c(N)c(C(=O)CSc2nnc(N)s2)c(=O)[nH]c1=O	-	-	-	0	-	-	-	-	-
COc1cc(C2NC(=O)NC(c3ccccc3)=C2C(C)=O)c(Cl)cc1OCC(=O)O (stereo not drawn)	0	0	0	0	0	0	-	-	-
Fc1ccccc1C1c2cccn2CCN1C(=S)Nc1cccc(Br)c1 (stereo not drawn)	0	0	0	0	0	-11	36%	0	48%
Oc1ccc(Br)cc1-c1nc2cnccn2c1NC1CCCCC1	0	0	0	0	0	-9.4	0	0	30%
Clc1cccc2sc(N3CCN(c4ccccc4)CC3)nc12	0	0	0	0	0	-14	36%	0	36%
COCCN1C(=O)c2ccc(C(=O)Nc3nccs3)cc2C1=O	0	0	0	0	0	0	-	-	-
COc1ccccc1OCc1ccc(C(=O)Nc2cc(OC)c(OC)c(OC)c2)o1	-	0	0	0	0	0	-	-	-
Cc1cc(N/N=C/c2ccccc2Cl)nc(NCc2ccccc2)n1	0	0	0	0	0	0	0	0	0
O=C(COc1cccc(Br)c1)Nc1ccc(N2CCOCC2)cc1N1CCOCC1	-	-	-	0	-	-	-	-	-
COc1ccc(-c2noc(CN(C)CCC3CCCCO3)n2)cc1 (stereo not drawn)	0	0	0	0	0	0	0	0	0
Cc1ccc(S(=O)(=O)Nc2nsc(N)n2)cc1	0	0	0	0	0	0	-	-	-
COc1cc(/C=N/Nc2nc(Nc3ccccc3)nc(-n3nc(C)cc3C)n2)cc(OC)c1OC	0	0	8	0	0	-9.4	46%	0	0
O=C(Nc1cccc(Cl)c1N1CCCC1)c1ccc([N+](=O)[O-])o1	0	0	0	0	0	-10	34%	0	28%
C(=C1c2ccccc2-c2ccccc21)c1ccncc1	-	-	-	0	-	-	-	-	-
Fc1cccc(-c2cc3nc4c(c(N5CCC6(CC5)OCCO6)n3n2)CCCC4)c1	0	0	0	0	0	-8.4	0	0	0
CNC(=O)CSc1nnc(-c2ccccn2)n1Cc1ccco1	0	0	0	0	0	0	-	-	-
CC(C)[C@H](NC(=O)Cc1ccccc1)C(=O)OCc1cc(=O)n2c(n1)sc1ccccc12	0	0	0	0	0	0	-	-	-
COc1ccc(-n2nc(C(=O)NCC(=O)Nc3ccccn3)c3ccccc3c2=O)cc1Cl	0	0	0	0	0	0	-	-	-
O=C(CCCN1C(=O)/C(=C/c2cccc(Br)c2)SC1=S)N1CCOCC1	-	0	0	0	0	0	0	0	0
O=C(O)c1cc(Cl)c(Cl)cc1C(=O)N(Cc1ccccc1)Cc1ccccc1	-	0	0	0	0	0	-	-	-
COc1ccc(-c2ccc(SCC(=O)c3ccccc3)nn2)cc1OC	0	0	0	0	0	-11	60%	0	0
OCCN1CCN(C2Cc3cc(Cl)ccc3Sc3ccc(Cl)cc32)CC1 (stereo not drawn) (tested in a mixture with another compound)	0	0	7	0	0	-8.6	0	0	0
Cc1nc(-c2ccc(Cl)cc2)sc1C1(C)CC(c2c(Cl)cccc2Cl)=NO1 (stereo not drawn)	0	0	0	0	0	0	-	-	-
COCCn1nnnc1C(c1ccccc1OC)N1CCN(C(=O)c2ccco2)CC1 (stereo not drawn)	-	0	0	0	0	0	-	-	-
Cc1nn(C(C)C)c(C)c1CN1CCCC(C(=O)c2cccc(OC(C)C)c2)C1 (stereo not drawn)	0	0	0	0	0	0	0	0	0
Cc1ccc(C2N(C)c3ccccc3-c3nc4ccccc4n32)o1 (stereo not drawn)	-	0	0	0	0	-11	32%	0	30%
COc1cc(NC(=O)c2cc(S(=O)(=O)N3CCCCC3)ccc2N2CCOCC2)cc(OC)c1OC	-	-	-	0	-	-	-	-	-
CCn1c(SCC(=O)Nc2cc(C)on2)nc2c(c1=O)SC(C)C2 (stereo not drawn)	0	0	0	0	0	0	-	-	-
